Experimental data from ChEMBL document CHEMBL1781995, “Acenaphtho[1,2-b]pyrrole-based selective fibroblast growth factor receptors 1 (FGFR1) inhibitors: design, synthesis, and biological activity” (J Med Chem, 2011).
Calls of active or inactive are those of the source. The rule behind the calls is not given here.

Tests used:
T-24 = experiment: Antiproliferative activity against human T24 cells expressing FGFR after 72 hrs by SRB assay; assay type: functional, cell-based; settings: T-24, 72 h
Procedure, shortened: (§1)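 Cells seeded and grown 24 h, then exposed to increasing compound concentrations for 72 h without medium change. Fixed with cold 10% TCA 1 h at 4 °C, stained 15 min with 4 mg/mL SRB in 1% acetic acid, rinsed, dye dissolved in 10 mM Tris base, A515 read. Inhibition = (1 − A515treated/A515control)×100; IC50 by Logit method from at least three independent tests.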

BXPC-3 = experiment: Antiproliferative activity against human BxPC3 cells expressing FGFR after 72 hrs by SRB assay; assay type: functional, cell-based; settings: BXPC-3, 72 h; procedure, shortened: as §1
[1] = molecular target: T1, Fibroblast growth factor receptor 1 (Homo sapiens, UniProt P11362); experiment: Inhibition of FGFR1 using poly(Glu-Tyr)4:1 as substrate after 60 mins by ELISA
Target sequence in this assay (P11362 whole entry): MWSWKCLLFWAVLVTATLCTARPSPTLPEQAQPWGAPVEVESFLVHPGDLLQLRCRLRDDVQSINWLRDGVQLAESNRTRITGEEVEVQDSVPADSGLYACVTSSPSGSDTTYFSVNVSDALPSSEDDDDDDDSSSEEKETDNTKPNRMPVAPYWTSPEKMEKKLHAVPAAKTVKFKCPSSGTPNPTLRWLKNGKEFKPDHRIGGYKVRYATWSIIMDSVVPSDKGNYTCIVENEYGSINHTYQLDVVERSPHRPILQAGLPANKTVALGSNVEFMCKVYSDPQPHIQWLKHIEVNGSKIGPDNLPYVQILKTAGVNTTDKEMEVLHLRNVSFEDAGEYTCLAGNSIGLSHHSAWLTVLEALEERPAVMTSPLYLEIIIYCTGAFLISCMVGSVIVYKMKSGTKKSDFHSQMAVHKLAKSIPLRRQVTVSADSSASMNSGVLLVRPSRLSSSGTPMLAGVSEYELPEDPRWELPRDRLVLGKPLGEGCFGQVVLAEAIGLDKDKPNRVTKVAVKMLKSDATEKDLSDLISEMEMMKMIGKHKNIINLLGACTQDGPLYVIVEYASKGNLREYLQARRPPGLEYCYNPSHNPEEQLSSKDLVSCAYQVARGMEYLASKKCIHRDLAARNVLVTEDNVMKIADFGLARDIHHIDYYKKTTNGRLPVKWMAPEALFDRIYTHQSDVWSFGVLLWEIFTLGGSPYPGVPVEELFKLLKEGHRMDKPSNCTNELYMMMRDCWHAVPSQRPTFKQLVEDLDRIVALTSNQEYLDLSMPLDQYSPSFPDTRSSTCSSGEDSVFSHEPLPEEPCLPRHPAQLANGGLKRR

WI-38 = experiment: Antiproliferative activity against human WI38 cells expressing FGFR after 72 hrs by SRB assay; assay type: cell-based; settings: WI-38, 72 h; procedure, shortened: as §1
[2] = molecular target: T1, Fibroblast growth factor receptor 1; experiment: Inhibition of FGFR1 in human BxPC3 cells assessed as reduction of Erk1/2 phosphorylation at 10 uM after 12 hrs by Western blot analysis; assay type: cell-based; settings: BXPC-3
Procedure, shortened: (§2)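 BxPC3 cells plated at 3 × 10^5 per well, serum-starved 24 h, then treated 12 h with compound (1.25, 2.5, 5, 10 μM). Whole-cell lysates run on 10% SDS-PAGE and immunoblotted for phospho-FGFR1 (Tyr653/654), phospho-Erk1/2 (T202/Y204), phospho-Akt and totals, with GAPDH loading control.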
Target sequence in this assay (P11362 22-822 limits assumed): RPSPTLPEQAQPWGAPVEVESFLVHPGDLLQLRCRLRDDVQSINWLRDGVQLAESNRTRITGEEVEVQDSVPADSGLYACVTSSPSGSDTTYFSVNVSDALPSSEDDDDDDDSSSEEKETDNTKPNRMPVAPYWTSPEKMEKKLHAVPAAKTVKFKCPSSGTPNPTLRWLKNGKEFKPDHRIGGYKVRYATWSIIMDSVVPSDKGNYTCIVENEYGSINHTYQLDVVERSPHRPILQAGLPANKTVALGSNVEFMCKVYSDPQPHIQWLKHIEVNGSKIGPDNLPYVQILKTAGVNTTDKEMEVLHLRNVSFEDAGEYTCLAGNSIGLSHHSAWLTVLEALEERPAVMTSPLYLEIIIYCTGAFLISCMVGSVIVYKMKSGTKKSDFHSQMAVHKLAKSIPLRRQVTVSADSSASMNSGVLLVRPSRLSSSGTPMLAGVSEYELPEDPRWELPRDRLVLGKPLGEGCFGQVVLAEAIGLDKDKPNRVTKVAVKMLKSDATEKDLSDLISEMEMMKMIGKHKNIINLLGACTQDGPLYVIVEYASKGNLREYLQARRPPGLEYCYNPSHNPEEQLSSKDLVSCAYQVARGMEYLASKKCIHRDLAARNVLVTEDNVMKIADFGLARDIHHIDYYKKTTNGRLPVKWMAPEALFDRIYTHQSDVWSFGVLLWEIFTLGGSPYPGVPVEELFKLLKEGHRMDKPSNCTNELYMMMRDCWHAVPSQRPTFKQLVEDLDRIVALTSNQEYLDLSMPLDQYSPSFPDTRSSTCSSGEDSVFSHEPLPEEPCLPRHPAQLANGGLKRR

[3] = molecular target: T1, Fibroblast growth factor receptor 1; experiment: Inhibition of b-FGF-induced FGFR1 phosphorylation in human BxPC3 cells at 1.25 uM after 12 hrs by Western blot analysis; assay type: cell-based; settings: BXPC-3; procedure, shortened: as §2
Target sequence in this assay (P11362 22-822 limits assumed): as above

[4] = molecular target: T1, Fibroblast growth factor receptor 1; experiment: Inhibition of b-FGF-induced FGFR1 phosphorylation in human BxPC3 cells at 10 uM after 12 hrs by Western blot analysis relative to control; assay type: cell-based; settings: BXPC-3; procedure, shortened: as §2
Target sequence in this assay (P11362 22-822 limits assumed): as above

[5] = molecular target: T1, Fibroblast growth factor receptor 1; experiment: Inhibition of b-FGF-induced FGFR1 phosphorylation in human BxPC3 cells after 12 hrs by Western blot analysis; assay type: cell-based; settings: BXPC-3; procedure, shortened: as §2
Target sequence in this assay (P11362 22-822 limits assumed): as above

[6] = molecular target: T1, Fibroblast growth factor receptor 1; experiment: Inhibition of FGFR1 in human BxPC3 cells assessed as reduction of Akt phosphorylation at 10 uM after 12 hrs by Western blot analysis; assay type: cell-based; settings: BXPC-3; procedure, shortened: as §2
Target sequence in this assay (P11362 22-822 limits assumed): as above

Row | SMILES | IC50 (T-24) | IC50 (BXPC-3) | IC50 [1] | IC50 (WI-38) | further results
1 | CCCSC(=O)COC(=O)C1=C2C(=NC1=O)c1cccc3c(SCCC)ccc2c13 | 79.1 µM | 56.3 µM | > 10 µM | > 100 µM | 
2 | CC1OCCC1Sc1ccc2c3c(cccc13)C1=NC(=O)C(C#N)=C12 (configuration not stated) |  |  | > 10 µM |  | 
3 | CCCSc1ccc2c3c(cccc13)C1=NC(=O)C(C#N)=C12 |  |  | > 10 µM |  | 
4 | CCOC(=O)C1=C2C(=NC1=O)c1cccc3c(SC4CCOC4C)ccc2c13 (configuration not stated) |  |  | > 10 µM |  | 
5 | CCOC(=O)C1=C2C(=NC1=O)c1cccc3c(SC(C)C)ccc2c13 |  |  | > 10 µM |  | 
6 | CCCSc1ccc2c3c(cccc13)C1=NC(=O)C(C(=O)OCC(=O)OCC(F)(F)C(F)(F)F)=C12 | > 100 µM | 54.1 µM | > 10 µM | 58.8 µM | 
7 | C=CCOC(=O)C1=C2C(=NC1=O)c1cccc3c(SCC=C)ccc2c13 | 6.6 µM | 2.5 µM | 0.216 µM | 19.7 µM | 
8 | CCOC(=O)C1=C2C(=NC1=O)c1cccc3c(SC(C)C4(C)CSCO4)ccc2c13 (configuration not stated) |  |  | > 10 µM |  | 
9 | C=CCSc1ccc2c3c(cccc13)C1=NC(=O)C(C(=O)OCC(=O)OCC(F)(F)C(F)(F)F)=C12 | 86.4 µM | 38.5 µM | 0.424 µM | 45.6 µM | 
10 | CCOC(=O)C1=C2C(=NC1=O)c1cccc3c(SCCN4CCSC4)ccc2c13 |  |  | > 10 µM |  | 
11 | N#CC1=C2C(=NC1=O)c1cccc3c(SCCO)ccc2c13 |  |  | > 10 µM |  | 
12 | CCOC(=O)C1=C2C(=NC1=O)c1cccc3c(SCCc4cnccn4)ccc2c13 |  |  | 2.1 µM |  | 
13 | CCCSC(=O)COC(=O)C1=C2C(=NC1=O)c1cccc3cccc2c13 | 10.5 µM | 10.1 µM | 0.065 µM | 25.2 µM | 
14 | C=CCSc1ccc2c3c(cccc13)C1=NC(=O)C(C(=O)OCC)=C12 | 0.7 µM | 2.5 µM | 0.485 µM | 4.6 µM | inhibition [2]: Active; inhibition [3]: Active; inhibition [4]: Active; inhibition [5]: Dose-dependent effect; inhibition [6]: inactive
